Reference: ChEMBL document CHEMBL1129349, “Antiretroviral agents as inhibitors of both human immunodeficiency virus type 1 integrase and protease” (J Med Chem, 1996)
pIC50: −log10 of the molar value.

Assays:
[1] = molecular target: T1, Human immunodeficiency virus type 1 integrase (Human immunodeficiency virus 1, UniProt Q7ZJM1); assay: (§1) Inhibitory activity against HIV-1 integrase
How it was run: (§2)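 Purified recombinant wild-type HIV-1 integrase, 200 nM final, preincubated with inhibitor for 30 min at 30 °C. Buffer: 25 mM MOPS pH 7.2, 7.5 mM MnCl2, 50 mM NaCl, 10% DMSO, 10% glycerol, BSA, DTT, 2-mercaptoethanol. Then 20 nM 5'-32P-labeled 21mer U5 duplex added for 60 min. Products run on denaturing 20% polyacrylamide gel and quantified by phosphorimager.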

[2] = molecular target: T1, Human immunodeficiency virus type 1 integrase; assay: as §1; how it was run: as §2; remark: listed apart in the source
[3] = molecular target: T2, Human immunodeficiency virus type 1 protease (Human immunodeficiency virus 1, UniProt Q72874); assay: Inhibitory activity against HIV-1 protease
[4] = test system: Simian immunodeficiency virus; assay: Inhibitory activity against simian was measured immunodeficiency virus (SIV) using 3'-processing (3'-proc); assay type: functional
How it was run: (§3)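 Recombinant FIV or SIV integrase, 600 nM final, preincubated 30 min at 30 °C with inhibitor in Mn2+/MOPS pH 7.2 buffer with 10% DMSO. 20 nM 5'-32P-labeled 21mer duplex added and incubated 60 min. The 3'-processed 19mer was resolved on denaturing 20% polyacrylamide gel and quantified by phosphorimager.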

[5] = test system: Feline immunodeficiency virus; assay: Inhibitory activity against feline was measured immunodeficiency virus (FIV) using 3'-processing (3'-proc) assay..; assay type: functional; how it was run: as §3
CCRF-CEM [6] = assay: Inhibitory activity against HIV-1 infected CEM cells.; assay type: functional, cell-based; settings: Homo sapiens
DNA topoisomerase 1 = molecular target: T3, DNA topoisomerase 1 (Homo sapiens, UniProt P11387); assay: Inhibitory activity against topoisomerase I.
T3 sequence (P11387 whole entry): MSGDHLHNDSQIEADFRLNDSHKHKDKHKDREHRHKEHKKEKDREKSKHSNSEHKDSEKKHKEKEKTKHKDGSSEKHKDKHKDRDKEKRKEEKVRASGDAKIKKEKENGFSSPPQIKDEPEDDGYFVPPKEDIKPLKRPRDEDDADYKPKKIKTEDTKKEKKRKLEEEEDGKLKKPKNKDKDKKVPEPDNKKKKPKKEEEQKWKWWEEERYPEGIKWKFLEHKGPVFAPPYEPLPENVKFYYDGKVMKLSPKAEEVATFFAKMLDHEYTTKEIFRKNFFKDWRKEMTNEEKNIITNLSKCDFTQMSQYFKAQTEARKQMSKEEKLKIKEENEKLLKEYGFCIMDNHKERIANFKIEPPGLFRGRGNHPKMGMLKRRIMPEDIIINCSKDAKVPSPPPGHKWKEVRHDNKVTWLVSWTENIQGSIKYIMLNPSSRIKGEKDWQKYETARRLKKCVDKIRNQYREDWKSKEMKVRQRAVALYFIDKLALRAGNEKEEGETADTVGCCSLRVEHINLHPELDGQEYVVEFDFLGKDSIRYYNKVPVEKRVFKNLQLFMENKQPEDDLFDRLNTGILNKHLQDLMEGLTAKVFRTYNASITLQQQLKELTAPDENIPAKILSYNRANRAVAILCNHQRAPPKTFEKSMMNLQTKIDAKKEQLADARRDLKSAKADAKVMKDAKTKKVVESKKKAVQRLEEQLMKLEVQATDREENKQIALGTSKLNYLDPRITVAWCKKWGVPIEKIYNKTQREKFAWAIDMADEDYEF
How it was run: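 Eukaryotic topoisomerase I on a duplex oligonucleotide with a single strong cleavage site, 3'-end labeled with α-[32P]cordycepin. Scored both for induction of cleavable complexes and for blocking camptothecin-induced complexes. Stopped with 0.5% SDS, proteinase K 60 min at 50 °C, denaturing 16% PAGE.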

[7] = molecular target: T2, Human immunodeficiency virus type 1 protease; assay: Inhibitory activity against HIV-1 Protease.
[8] = molecular target: T4, Human immunodeficiency virus type 2 integrase (Human immunodeficiency virus 2, UniProt P89582); assay: Inhibitory activity against HIV-2 Integrase was measured using 3'-processing (3'-proc) assay.
T4 sequence (P89582 whole entry): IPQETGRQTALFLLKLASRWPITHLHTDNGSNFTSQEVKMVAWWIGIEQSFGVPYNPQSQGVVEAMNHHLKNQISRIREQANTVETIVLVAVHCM
How it was run: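 HIV-2 integrase, 200 nM final, preincubated 30 min at 30 °C with inhibitor in Mn2+/MOPS pH 7.2 buffer containing 10% DMSO. 3'-processing started with 20 nM 5'-32P-labeled 21mer duplex substrate and run 60 min more. Denaturing 20% PAGE, phosphorimager quantitation of the 19mer product.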

CCRF-CEM [9] = assay: Inhibitory activity against HIV-1 infected CEM cells; inactive; assay type: functional, cell-based, Homo sapiens

T1 sequence (Q7ZJM1 whole entry): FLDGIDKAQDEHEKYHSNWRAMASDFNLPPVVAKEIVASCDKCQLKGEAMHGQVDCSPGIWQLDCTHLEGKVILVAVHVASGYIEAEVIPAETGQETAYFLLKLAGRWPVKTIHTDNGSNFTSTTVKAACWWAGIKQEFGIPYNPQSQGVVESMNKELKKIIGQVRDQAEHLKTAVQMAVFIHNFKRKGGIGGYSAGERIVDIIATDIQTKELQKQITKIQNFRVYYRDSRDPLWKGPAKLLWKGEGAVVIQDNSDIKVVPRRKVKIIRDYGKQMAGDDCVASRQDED

| pIC50 [1] | pIC50 [2] | pIC50 [3] | SMILES | other results |
| --- | --- | --- | --- | --- |
| < 4.00 | < 4.00 |  | O=C1C(O)=C(C(C2=C(O)C(=O)c3ccccc3C2=O)c2ccc(Cl)cc2)C(=O)c2ccccc21 |  |
| 4.43 | 4.40 | 4.62 | O=C1C(O)=C(C(C2=C(O)C(=O)c3ccccc3C2=O)c2ccc(Cl)cc2Cl)C(=O)c2ccccc21 |  |
| 5.82 | 6.10 |  | O=c1c(C(c2ccc(C(c3c(O)oc4ccccc4c3=O)c3c(O)oc4ccccc4c3=O)cc2)c2c(O)oc3ccccc3c2=O)c(O)oc2ccccc12 | pIC50 [4]: 5.64; pIC50 [5]: 5.66; pIC50 (CCRF-CEM [6]): 4.94; pIC50 (DNA topoisomerase 1): 5.00; pIC50 [7]: 5.77; pIC50 [8]: 6.00 |
| 4.10 | 4.00 | 4.68 | O=C1Oc2ccccc2C(O)C1Sc1c(O)oc2ccccc2c1=O (configuration not stated) |  |
| 4.07 | 4.11 |  | CC(=O)Nc1ccc(C(C2=C(O)C(=O)c3ccccc3C2=O)C2=C(O)C(=O)c3ccccc3C2=O)cc1 |  |
| < 4.00 | < 4.00 | < 4.00 | COc1ccc2c(O)c(S(=O)(=O)c3ccc(C)cc3)c(=O)oc2c1 |  |
| < 4.00 | < 4.00 |  | CC(C1=C(O)C(=O)c2ccccc2C1=O)C1=C(O)C(=O)c2ccccc2C1=O |  |
| 4.08 | 4.05 |  | O=C1C(O)=C(C(CCc2ccccc2)C2=C(O)C(=O)c3ccccc3C2=O)C(=O)c2ccccc21 |  |
| < 4.00 | < 4.00 |  | CCOc1ccc(C(C2=C(O)C(=O)c3ccccc3C2=O)C2=C(O)C(=O)c3ccccc3C2=O)cc1OC |  |
| < 4.00 | < 4.00 | < 4.00 | CC(=O)c1cccc(NC(=O)C(=O)c2c(O)oc3ccccc3c2=O)c1 |  |
| < 4.00 | < 4.00 | < 4.00 | O=C1Oc2ccccc2C(O)C1Cc1c(O)oc2ccccc2c1=O (configuration not stated) |  |
| 4.05 | 4.28 |  | O=C1C(O)=C(C(C2=C(O)C(=O)c3ccccc3C2=O)c2ccc(Cl)c(Cl)c2)C(=O)c2ccccc21 |  |
| < 4.00 | < 4.00 | < 4.00 | COc1ccc2c(O)c(S(=O)(=O)c3ccc(Cl)cc3)c(=O)oc2c1 |  |
| < 4.00 | < 4.00 | 4.89 | O=c1oc2c(-c3ccccc3)cccc2c(O)c1-c1ccccc1 |  |
| < 4.00 | < 4.00 | < 4.00 | Cc1ccc(S(=O)(=O)N/N=C(/CCN2CCCC2)CC(c2ccccc2)c2c(O)oc3ccccc3c2=O)cc1 (configuration not stated) |  |
| < 4.00 | < 4.00 | < 4.00 | O=C(c1cccc([N+](=O)[O-])c1)c1c(O)oc2ccccc2c1=O |  |
| < 4.00 | < 4.00 | < 4.00 | O=c1oc2cccc(O)c2c(O)c1Cc1ccccc1 |  |

| pIC50 [1] | pIC50 [2] | pIC50 [3] | SMILES | other results |
| --- | --- | --- | --- | --- |
| < 4.00 | < 4.00 | 4.49 | O=c1oc2ccccc2c(O)c1-c1ccccc1 |  |
| 5.12 | 5.57 |  | O=C1C(O)=C(C(C2=C(O)C(=O)c3ccccc3C2=O)c2ccc(C(C3=C(O)C(=O)c4ccccc4C3=O)C3=C(O)C(=O)c4ccccc4C3=O)cc2)C(=O)c2ccccc21 | IC50 (CCRF-CEM [9]): Not Active; pIC50 (DNA topoisomerase 1): 4.22; pIC50 [7]: 6.12 |
| < 4.00 | < 4.00 | < 4.00 | O=C(NC1=C(Cl)C(=O)c2ccccc2C1=O)C(=O)c1c(O)c2ccccc2oc1=O |  |
| 4.04 | 4.25 | 5.52 | O=C1C(=O)c2ccccc2C(O)=C1Cc1ccc(Cl)cc1 |  |
| < 4.00 | 4.14 |  | O=C1C(O)=C(C(C#Cc2ccccc2)C2=C(O)C(=O)c3ccccc3C2=O)C(=O)c2ccccc21 |  |
| 4.49 | 4.70 |  | COc1cc(C(C2=C(O)C(=O)c3ccccc3C2=O)C2=C(O)C(=O)c3ccccc3C2=O)cc(Br)c1O |  |
| < 4.00 | < 4.00 |  | CN(C)c1ccc(C(C2=C(O)C(=O)c3ccccc3C2=O)C2=C(O)C(=O)c3ccccc3C2=O)cc1 |  |
| < 4.00 | < 4.00 | 5.07 | O=C1C(=O)c2ccccc2C(O)=C1CCCC1CCC2CCCCC2C1 (configuration not stated) |  |
| < 4.00 | < 4.00 | 4.48 | CCCCCCC/N=C1/C(=O)c2ccccc2C(O)=C1O |  |
| 4.17 | 4.32 |  | O=C1C(O)=C(C(C2=C(O)C(=O)c3ccccc3C2=O)c2ccccc2)C(=O)c2ccccc21 |  |
| < 4.00 | < 4.00 | 4.30 | O=C1C(=O)c2ccccc2C(O)=C1CSc1ccc(Cl)cc1 |  |
| 4.04 | 4.22 |  | CCOC(=O)C(C1=C(O)C(=O)c2ccccc2C1=O)C1=C(O)C(=O)c2ccccc2C1=O |  |
| < 4.00 | < 4.00 | < 4.00 | O=C1C(=O)c2ccccc2C(O)=C1Sc1ccccc1 |  |
| < 4.00 | < 4.00 | < 4.00 | O=C(SCc1c(O)c2ccccc2oc1=O)c1ccccc1 |  |
| < 4.00 | < 4.00 |  | COc1cc(C(C2=C(O)C(=O)c3ccccc3C2=O)C2=C(O)C(=O)c3ccccc3C2=O)cc(OC)c1OC |  |
| < 4.00 | < 4.00 | < 4.00 | O=C(c1ccc(Cl)cc1)c1c(O)c2ccccc2oc1=O |  |
|  |  | < 4.00 | O=C1C=C(O)C(=O)c2ccccc21 [LAWSONE] |  |

| SMILES | pIC50 [1] | pIC50 [2] | pIC50 [3] | other results |
| --- | --- | --- | --- | --- |
| CC(C)c1cccc(C(C)C)c1NC(=O)C(=O)CC(=O)CC(c1ccccc1)c1c(O)oc2ccccc2c1=O (configuration not stated) | < 4.00 | < 4.00 | 4.51 |  |
| O=c1c(C(c2ccc3c(c2)OCO3)c2c(O)oc3ccccc3c2=O)c(O)oc2ccccc12 | 4.33 | 4.74 | 4.52 |  |
| CCCCCCc1cc2c(cc1O)OC(=O)C(C(c1ccccc1)c1c(O)oc3cc(O)c(CCCCCC)cc3c1=O)C2O (configuration not stated) | 4.98 | 4.92 | 6.49 |  |
| CCOC(=O)C(c1c(O)c2ccccc2oc1=O)c1c(O)c2ccccc2oc1=O [ETHYL BISCOUMACETATE] | < 4.00 | < 4.00 | < 4.00 |  |
